From ChEMBL document CHEMBL4602616, “Design, synthesis and biological evaluation of novel indole-based oxalamide and aminoacetamide derivatives as tubulin polymerization inhibitors” (Bioorg Med Chem Lett, 2020)
Each block holds one molecule with its values, some of them ahead of it. Activity calls are given as the source filed them. The calls are words filed in the database; no cut-off is given here.

Experiments:
HeLa [1] = assay: Antiproliferative activity against human HeLa cells assessed as reduction in cell growth after 48 hrs by MTT assay; format: functional, cell-based
PC-3 = assay: Antiproliferative activity against human PC3 cells assessed as reduction in cell viability; format: functional, cell-based
Tubulin (Homo sapiens) [2] = target: T1, Tubulin (Homo sapiens) (UniProt P68371+Q9H4B7+P0DPH7+P68366+Q13509+Q71U36+P04350+Q3ZCM7+P07437+P68363+Q9BQE3+Q6PEY2+Q13885+Q9BVA1+Q9BUF5); assay: Inhibition of tubulin polymerization (unknown origin) at 10 uM relative to control; format: protein-complex assay
How it was run: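 In vitro tubulin polymerization measured with compounds at a final concentration of 10 μM; result given as percent inhibition.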

HCT-116 = assay: Antiproliferative activity against human HCT116 cells assessed as reduction in cell viability; format: functional, cell-based
HeLa [3] = assay: Induction of cell cycle arrest in human HeLa cells assessed as accumulation at S phase at 15 uM after 24 hrs by PI staining based flow cytometric analysis (reference value: 18.38%); format: functional
Tubulin (Homo sapiens) [4] = target: T1, Tubulin (Homo sapiens); assay: Inhibition of tubulin polymerization in human HeLa cells assessed as disruption of beta tubulin at 15 to 30 uM after 12 hrs by immunofluorescence based confocal microscopy; format: cell-based
How it was run: (§1)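 HeLa cells grown on glass coverslips, incubated with compound at 15 or 30 μM for 12 h, then fixed; α- and β-tubulin visualized by immunocytochemistry and confocal microscopy, compared with untreated cells.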

HeLa [5] = assay: Induction of cell cycle arrest in human HeLa cells assessed as accumulation at G0/G1 phase at 15 uM after 24 hrs by PI staining based flow cytometric analysis (reference value: 69.86%); format: functional
HeLa [6] = assay: Induction of cell cycle arrest in human HeLa cells assessed as accumulation at G2/M phase at 7.5 uM after 24 hrs by PI staining based flow cytometric analysis (reference value: 11.76%); format: functional
HeLa [7] = assay: Induction of cell cycle arrest in human HeLa cells assessed as accumulation at S phase at 7.5 uM after 24 hrs by PI staining based flow cytometric analysis (reference value: 18.38%); format: functional
Tubulin (Homo sapiens) [8] = target: T1, Tubulin (Homo sapiens); assay: Inhibition of tubulin polymerization in human HeLa cells assessed as cell membrane rounding at 15 to 30 uM after 12 hrs by immunofluorescence based confocal microscopy; how it was run: as §1
HeLa [9] = assay: Induction of cell cycle arrest in human HeLa cells assessed as accumulation at G2/M phase at 30 uM after 24 hrs by PI staining based flow cytometric analysis (reference value: 11.76%); format: functional
HeLa [10] = assay: Induction of cell cycle arrest in human HeLa cells assessed as accumulation at G0/G1 phase at 7.5 uM after 24 hrs by PI staining based flow cytometric analysis (reference value: 69.86%); format: functional
HeLa [11] = assay: Induction of cell cycle arrest in human HeLa cells assessed as accumulation at G0/G1 phase at 30 uM after 24 hrs by PI staining based flow cytometric analysis (reference value: 69.86%); format: functional
HeLa [12] = assay: Induction of cell cycle arrest in human HeLa cells assessed as debris content at 15 uM after 24 hrs by PI staining based flow cytometric analysis (reference value: 0.05%); format: functional
Tubulin (Homo sapiens) [13] = target: T1, Tubulin (Homo sapiens); assay: Inhibition of tubulin polymerization in human HeLa cells assessed as microtubule spindle shrinkage around nucleus at 15 to 30 uM after 12 hrs by immunofluorescence based confocal microscopy; format: cell-based; how it was run: as §1
HeLa [14] = assay: Induction of cell cycle arrest in human HeLa cells assessed as accumulation at S phase at 30 uM after 24 hrs by PI staining based flow cytometric analysis (reference value: 18.38%); format: functional
Tubulin (Homo sapiens) [15] = target: T1, Tubulin (Homo sapiens); assay: Inhibition of tubulin polymerization in human HeLa cells assessed as disruption of alpha tubulin at 15 to 30 uM after 12 hrs by immunofluorescence based confocal microscopy; format: cell-based; how it was run: as §1
HeLa [16] = assay: Induction of cell cycle arrest in human HeLa cells assessed as accumulation at G2/M phase at 15 uM after 24 hrs by PI staining based flow cytometric analysis (reference value: 11.76%); format: functional
HeLa [17] = assay: Induction of cell cycle arrest in human HeLa cells assessed as debris content at 30 uM after 24 hrs by PI staining based flow cytometric analysis (reference value: 0.05%); format: functional
HeLa [18] = assay: Induction of cell cycle arrest in human HeLa cells assessed as accumulation of cells at G2/M phase after 24 hrs by PI-staining based flow cytometric analysis; format: functional
HeLa [19] = assay: Induction of cell cycle arrest in human HeLa cells assessed as debris content at 7.5 uM after 24 hrs by PI staining based flow cytometric analysis (reference value: 0.05%); format: functional
HeLa [20] = assay: Antiproliferative activity against human HeLa cells assessed as reduction in cell viability; format: functional, cell-based

Structure (SMILES): CC(=O)c1[nH]c2cc(Cl)ccc2c1NC(=O)C(=O)Nc1ccncc1
IC50 (HeLa [1]): 69.6 µM

Structure (SMILES): O=C(Nc1ccncc1)C(=O)Nc1c(C(=O)C2CC2)[nH]c2ccccc12
IC50 (HeLa [1]): > 100 µM

Structure (SMILES): O=C(Nc1ccccc1)C(=O)Nc1c[nH]c2ccccc12
IC50 (HeLa [1]): 76.7 µM

Structure (SMILES): Cc1ccc2c(NC(=O)C(=O)Nc3ccncc3)c(C(=O)c3ccco3)[nH]c2c1
IC50 (HeLa [1]): 56.9 µM

Structure (SMILES): O=C(Nc1ccncc1)C(=O)Nc1c(C(=O)c2ccco2)[nH]c2cc(Cl)ccc12
IC50 (HeLa [1]): 21.8 µM

Structure (SMILES): COc1cc2c(c(OC)c1OC)-c1ccc(OC)c(=O)cc1[C@@H](NC(C)=O)CC2 [COLCHICINE]
IC50 (HeLa [1]): 0.03 µM | IC50 (HCT-116): 0.25 µM

Structure (SMILES): Cc1ccc2c(NC(=O)C(=O)Nc3ccncc3)c(C(=O)C3CC3)[nH]c2c1
IC50 (HeLa [1]): > 100 µM

Structure (SMILES): O=C(Nc1ccncc1)C(=O)c1cn(Cc2ccc(Cl)cc2)c2ccccc12 [INDIBULIN]
IC50 (HeLa [20]): 0.115 µM

Structure (SMILES): O=C(Nc1ccccc1)C(=O)Nc1c(C(=O)C2CC2)[nH]c2cc(Cl)ccc12
IC50 (HeLa [1]): > 100 µM

Structure (SMILES): CC(=O)c1[nH]c2cc(C)ccc2c1NC(=O)C(=O)Nc1ccncc1
IC50 (HeLa [1]): > 100 µM

Structure (SMILES): O=C(Nc1ccncc1)C(=O)Nc1c(C(=O)C2CC2)[nH]c2cc(Cl)ccc12
IC50 (HeLa [1]): 80.7 µM

Structure (SMILES): Cc1ccc2c(NC(=O)C(=O)Nc3ccccc3)c(C(=O)C3CC3)[nH]c2c1
IC50 (HeLa [1]): 82.3 µM

Structure (SMILES): O=C(Nc1ccncc1)C(=O)Nc1c[nH]c2ccccc12
IC50 (HeLa [1]): > 100 µM

Structure (SMILES): CC(=O)c1[nH]c2ccccc2c1NC(=O)C(=O)Nc1ccncc1
IC50 (HeLa [1]): 62.4 µM

Now from value to molecule, other results behind:

IC50 (HeLa [1]): 55.2 µM
Structure (SMILES): Cc1ccc2c(NC(=O)C(=O)Nc3ccccc3)c(C(=O)c3ccccc3)[nH]c2c1

IC50 (HeLa [1]): 75.1 µM
Structure (SMILES): Cc1ccc2c(NC(=O)C(=O)Nc3ccncc3)c(C(=O)c3ccccc3)[nH]c2c1

IC50 (PC-3): 21.8 µM | inhibition (Tubulin (Homo sapiens) [2]): 43% | IC50 (HeLa [1]): 16.7 µM | IC50 (HCT-116): 18.2 µM
Structure (SMILES): COc1ccc(C(=O)c2[nH]c3cc(Cl)ccc3c2NC(=O)CNc2ccc(F)cc2)cc1

IC50 (PC-3): 15.8 µM | inhibition (Tubulin (Homo sapiens) [2]): 29% | IC50 (HeLa [1]): 18.3 µM | IC50 (HCT-116): 20.4 µM
Structure (SMILES): COc1ccc(C(=O)c2[nH]c3cc(Cl)ccc3c2NC(=O)CNc2ccc(C)cc2)cc1

IC50 (HeLa [1]): > 100 µM
Structure (SMILES): O=C(Nc1ccncc1)C(=O)Nc1c(C(=O)c2ccccc2)[nH]c2cc(Cl)ccc12

IC50 (HeLa [1]): 62.9 µM
Structure (SMILES): O=C(Nc1ccccc1)C(=O)Nc1c(C(=O)c2ccccc2)[nH]c2ccccc12

inhibition (Tubulin (Homo sapiens) [4]): Active | inhibition (Tubulin (Homo sapiens) [8]): Active | IC50 (PC-3): 14.4 µM | inhibition (Tubulin (Homo sapiens) [13]): Active | inhibition (Tubulin (Homo sapiens) [2]): 46% | IC50 (HeLa [1]): 15.4 µM | inhibition (Tubulin (Homo sapiens) [15]): Active | IC50 (HCT-116): 12 µM
Structure (SMILES): O=C(CNc1ccccc1)Nc1c(C(=O)c2ccccc2)[nH]c2cc(Cl)ccc12
Activity (HeLa [3]): 14.73% | Activity (HeLa [5]): 64.57% | Activity (HeLa [6]): 14.2% | Activity (HeLa [7]): 17.7% | Activity (HeLa [9]): 25.2% | Activity (HeLa [10]): 68.1% | Activity (HeLa [11]): 64.24% | Activity (HeLa [12]): 0% | Activity (HeLa [14]): 10.56% | Activity (HeLa [16]): 20.7% | Activity (HeLa [17]): 0.07% | Activity (HeLa [18]): Dose-dependent effect | Activity (HeLa [19]): 0.04%

IC50 (HeLa [1]): > 100 µM
Structure (SMILES): COc1cc(NCC(=O)Nc2c(C(=O)c3ccccc3)[nH]c3cc(Cl)ccc23)cc(OC)c1OC

IC50 (HeLa [1]): 56.8 µM
Structure (SMILES): O=C(Nc1ccncc1)C(=O)Nc1c(C(=O)c2ccco2)[nH]c2ccccc12

IC50 (HeLa [1]): 31.1 µM
Structure (SMILES): Cc1ccc(C(=O)c2[nH]c3ccccc3c2NC(=O)CNc2ccccc2C)cc1

IC50 (PC-3): 43.7 µM | inhibition (Tubulin (Homo sapiens) [2]): 7% | IC50 (HeLa [1]): 16.2 µM | IC50 (HCT-116): 46.9 µM
Structure (SMILES): COc1ccc(NCC(=O)Nc2c(C(=O)c3ccc(OC)cc3)[nH]c3ccccc23)cc1

IC50 (HeLa [1]): > 100 µM
Structure (SMILES): O=C(Nc1ccccc1)C(=O)Nc1c(C(=O)C2CC2)[nH]c2ccccc12

IC50 (HeLa [1]): 85.3 µM
Structure (SMILES): O=C(Nc1ccncc1)C(=O)Nc1c(C(=O)c2ccccc2)[nH]c2ccccc12

IC50 (HeLa [1]): 27.9 µM
Structure (SMILES): COc1ccc(C(=O)c2[nH]c3ccccc3c2NC(=O)CNc2ccccc2C)cc1

IC50 (HeLa [1]): > 100 µM
Structure (SMILES): COc1ccc(C(=O)c2[nH]c3cc(Cl)ccc3c2NC(=O)CNc2cc(OC)c(OC)c(OC)c2)cc1

IC50 (HeLa [1]): 29.2 µM
Structure (SMILES): O=C(Nc1ccccc1)C(=O)Nc1c(C(=O)c2ccccc2)[nH]c2cc(Cl)ccc12
